Results on eleven molecules are retold here after ChEMBL document CHEMBL4145460, “Discovery of novel high potent and cellular active ADC type PTP1B inhibitors with selectivity over TC-PTP via modification interacting with C site” (Eur J Med Chem, 2018).

For assay [1], the target named is T1, Tyrosine-protein phosphatase non-receptor type 2 (Homo sapiens, UniProt P17706).
T1 sequence (P17706 whole entry): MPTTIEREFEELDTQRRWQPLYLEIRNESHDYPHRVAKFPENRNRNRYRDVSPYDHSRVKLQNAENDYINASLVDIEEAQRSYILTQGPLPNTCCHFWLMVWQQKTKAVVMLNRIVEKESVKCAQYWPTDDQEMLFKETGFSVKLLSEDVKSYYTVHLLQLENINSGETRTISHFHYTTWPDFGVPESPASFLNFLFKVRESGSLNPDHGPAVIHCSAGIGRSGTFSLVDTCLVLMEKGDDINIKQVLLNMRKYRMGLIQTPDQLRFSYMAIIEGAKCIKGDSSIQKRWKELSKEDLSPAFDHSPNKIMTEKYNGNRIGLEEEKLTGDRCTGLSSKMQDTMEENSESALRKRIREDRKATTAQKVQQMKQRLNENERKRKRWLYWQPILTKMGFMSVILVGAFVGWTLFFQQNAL
The assay is described as follows: Inhibition of human TCPTP using pNNP as substrate after 30 mins.

The species named for a further assay is Homo sapiens. The assay is described as follows: Selective ratio of IC50 for human TCPTP to IC50 for recombinant human PTP1B. The gist of the method:
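Ratio of TCPTP IC50 to PTP1B IC50. Both measured with the same pNPP assay: 2 mM pNPP, pH 6.5 with DTT and EDTA, 30 min at 37 °C, NaOH stop, A405, logit-derived IC50.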

The target of assay [2] is T2, Tyrosine-protein phosphatase non-receptor type 6 (Homo sapiens, UniProt P29350). Nature of the assay: Inhibition of human GST-tagged SHP1 (244 to 570 residues) expressed in Escherichia coli BL21-CondenPlus (DE3) using pNNP as substrate.
Assay [3] has as its target T3, Receptor-type tyrosine-protein phosphatase F (Homo sapiens, UniProt P10586). Nature of the assay: Inhibition of human GST-tagged LAR D1 (1275 to 1613 residues) expressed in Escherichia coli BL21-CondenPlus (DE3) using pNNP as substrate.
Assay [4] deals with T4, Tyrosine-protein phosphatase non-receptor type 1 (Homo sapiens, UniProt P18031).
T4 sequence (P18031 whole entry): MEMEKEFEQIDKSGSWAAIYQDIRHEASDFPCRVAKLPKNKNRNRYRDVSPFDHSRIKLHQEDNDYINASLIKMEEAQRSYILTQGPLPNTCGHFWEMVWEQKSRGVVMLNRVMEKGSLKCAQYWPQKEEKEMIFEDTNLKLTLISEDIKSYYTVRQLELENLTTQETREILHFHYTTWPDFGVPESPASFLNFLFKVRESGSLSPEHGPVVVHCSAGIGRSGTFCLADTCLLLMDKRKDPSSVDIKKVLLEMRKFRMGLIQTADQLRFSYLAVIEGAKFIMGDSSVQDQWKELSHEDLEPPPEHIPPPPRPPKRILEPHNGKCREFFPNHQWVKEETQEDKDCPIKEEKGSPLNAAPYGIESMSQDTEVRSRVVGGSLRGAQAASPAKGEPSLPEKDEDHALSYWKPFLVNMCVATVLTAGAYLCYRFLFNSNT
Nature of the assay: Inhibition of recombinant human PTP1B using pNNP as substrate after 30 mins.

Assay [5] deals with T5, Tyrosine-protein phosphatase non-receptor type 11 (Homo sapiens) (UniProt Q06124).
T5 sequence (whole entry): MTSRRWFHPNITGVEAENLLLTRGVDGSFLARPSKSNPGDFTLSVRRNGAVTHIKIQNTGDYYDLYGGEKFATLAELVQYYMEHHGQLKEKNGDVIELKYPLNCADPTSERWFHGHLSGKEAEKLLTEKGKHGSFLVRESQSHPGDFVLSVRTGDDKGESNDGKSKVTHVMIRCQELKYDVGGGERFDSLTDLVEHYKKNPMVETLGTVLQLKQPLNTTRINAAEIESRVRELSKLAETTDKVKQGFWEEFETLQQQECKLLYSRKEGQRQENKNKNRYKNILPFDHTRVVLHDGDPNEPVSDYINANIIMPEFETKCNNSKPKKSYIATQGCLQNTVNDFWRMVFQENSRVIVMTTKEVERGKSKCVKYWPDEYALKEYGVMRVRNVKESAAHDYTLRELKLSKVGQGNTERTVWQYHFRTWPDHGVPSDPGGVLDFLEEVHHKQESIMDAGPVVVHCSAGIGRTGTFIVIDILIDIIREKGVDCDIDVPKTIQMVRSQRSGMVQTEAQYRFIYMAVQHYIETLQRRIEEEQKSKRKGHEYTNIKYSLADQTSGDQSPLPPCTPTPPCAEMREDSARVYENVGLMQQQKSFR
The assay is described as follows: Inhibition of human GST-tagged SHP2 ([…] residues) expressed in Escherichia coli BL21-CondenPlus (DE3) at 25 uM using pNNP as substrate relative to control.

Assay [6] addresses T6, Tyrosine-protein phosphatase non-receptor type 1 (Homo sapiens) (UniProt P18031).
T6 sequence (whole entry): T4 sequence (P18031 whole entry)
The assay is described as follows: Inhibition of recombinant human PTP1B at 25 uM using pNNP as substrate after 30 mins relative to control. The procedure, abridged: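 Recombinant PTP1B, 30 nM, with 2 mM pNPP, 1 mM dithiothreitol and 1 mM EDTA at pH 6.5. Compounds delivered from DMSO. Incubated 30 min at 37 °C, stopped with 2.5 M NaOH, pNP read at 405 nm.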

Assay [7] relates to L6. Nature of the assay: Antidiabetic activity in rat L6 cells assessed as increase in insulin-stimulated 2-NBDG uptake at 0.5 uM after 30 mins by fluorescent assay relative to control. Format: functional. The gist of the method: (§1)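 Differentiated L6 myotubes rinsed with warm PBS, serum-starved (serum-free DMEM 3 h, 37 °C; figure legend says 2 h), then exposed to compound at […] for 4 h. Insulin 10 nM for 10 min at 37 °C in Krebs-Ringer phosphate buffer pH 7.4, then 2-NBDG added. Uptake read after 30 min by fluorescence at ex 485/em 535 nm. Background from cells with drug but no 2-NBDG. n = 3, mean ± SEM.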

Assay [8] relates to L6. The assay is described as follows: Antidiabetic activity in rat L6 cells assessed as increase in insulin-stimulated 2-NBDG uptake at 2.5 uM after 30 mins by fluorescent assay relative to control. The assay is classed as functional. The procedure, abridged:
as §1

In assay [9] the target is T7, Tyrosine-protein phosphatase non-receptor type 11 (Homo sapiens, UniProt Q06124).
T7 sequence (Q06124 whole entry): T5 sequence (whole entry)
The assay is described as follows: Inhibition of human GST-tagged SHP2 ([…] residues) expressed in Escherichia coli BL21-CondenPlus (DE3) using pNNP as substrate.

Assay [10] concerns L6. The assay is described as follows: Antidiabetic activity in rat L6 cells assessed as increase in insulin-stimulated 2-NBDG uptake at 10 uM after 30 mins by fluorescent assay relative to control. The assay is classed as functional. The procedure, abridged: as §1
For assay [11], the target named is T3, Receptor-type tyrosine-protein phosphatase F. Nature of the assay: Inhibition of human GST-tagged LAR D1 (1275 to 1613 residues) expressed in Escherichia coli BL21-CondenPlus (DE3) at 25 uM using pNNP as substrate relative to control.
Assay [12] deals with T2, Tyrosine-protein phosphatase non-receptor type 6. Nature of the assay: Inhibition of human GST-tagged SHP1 (244 to 570 residues) expressed in Escherichia coli BL21-CondenPlus (DE3) at 25 uM using pNNP as substrate relative to control.

T3 sequence (P10586 whole entry, the tested form may be a part): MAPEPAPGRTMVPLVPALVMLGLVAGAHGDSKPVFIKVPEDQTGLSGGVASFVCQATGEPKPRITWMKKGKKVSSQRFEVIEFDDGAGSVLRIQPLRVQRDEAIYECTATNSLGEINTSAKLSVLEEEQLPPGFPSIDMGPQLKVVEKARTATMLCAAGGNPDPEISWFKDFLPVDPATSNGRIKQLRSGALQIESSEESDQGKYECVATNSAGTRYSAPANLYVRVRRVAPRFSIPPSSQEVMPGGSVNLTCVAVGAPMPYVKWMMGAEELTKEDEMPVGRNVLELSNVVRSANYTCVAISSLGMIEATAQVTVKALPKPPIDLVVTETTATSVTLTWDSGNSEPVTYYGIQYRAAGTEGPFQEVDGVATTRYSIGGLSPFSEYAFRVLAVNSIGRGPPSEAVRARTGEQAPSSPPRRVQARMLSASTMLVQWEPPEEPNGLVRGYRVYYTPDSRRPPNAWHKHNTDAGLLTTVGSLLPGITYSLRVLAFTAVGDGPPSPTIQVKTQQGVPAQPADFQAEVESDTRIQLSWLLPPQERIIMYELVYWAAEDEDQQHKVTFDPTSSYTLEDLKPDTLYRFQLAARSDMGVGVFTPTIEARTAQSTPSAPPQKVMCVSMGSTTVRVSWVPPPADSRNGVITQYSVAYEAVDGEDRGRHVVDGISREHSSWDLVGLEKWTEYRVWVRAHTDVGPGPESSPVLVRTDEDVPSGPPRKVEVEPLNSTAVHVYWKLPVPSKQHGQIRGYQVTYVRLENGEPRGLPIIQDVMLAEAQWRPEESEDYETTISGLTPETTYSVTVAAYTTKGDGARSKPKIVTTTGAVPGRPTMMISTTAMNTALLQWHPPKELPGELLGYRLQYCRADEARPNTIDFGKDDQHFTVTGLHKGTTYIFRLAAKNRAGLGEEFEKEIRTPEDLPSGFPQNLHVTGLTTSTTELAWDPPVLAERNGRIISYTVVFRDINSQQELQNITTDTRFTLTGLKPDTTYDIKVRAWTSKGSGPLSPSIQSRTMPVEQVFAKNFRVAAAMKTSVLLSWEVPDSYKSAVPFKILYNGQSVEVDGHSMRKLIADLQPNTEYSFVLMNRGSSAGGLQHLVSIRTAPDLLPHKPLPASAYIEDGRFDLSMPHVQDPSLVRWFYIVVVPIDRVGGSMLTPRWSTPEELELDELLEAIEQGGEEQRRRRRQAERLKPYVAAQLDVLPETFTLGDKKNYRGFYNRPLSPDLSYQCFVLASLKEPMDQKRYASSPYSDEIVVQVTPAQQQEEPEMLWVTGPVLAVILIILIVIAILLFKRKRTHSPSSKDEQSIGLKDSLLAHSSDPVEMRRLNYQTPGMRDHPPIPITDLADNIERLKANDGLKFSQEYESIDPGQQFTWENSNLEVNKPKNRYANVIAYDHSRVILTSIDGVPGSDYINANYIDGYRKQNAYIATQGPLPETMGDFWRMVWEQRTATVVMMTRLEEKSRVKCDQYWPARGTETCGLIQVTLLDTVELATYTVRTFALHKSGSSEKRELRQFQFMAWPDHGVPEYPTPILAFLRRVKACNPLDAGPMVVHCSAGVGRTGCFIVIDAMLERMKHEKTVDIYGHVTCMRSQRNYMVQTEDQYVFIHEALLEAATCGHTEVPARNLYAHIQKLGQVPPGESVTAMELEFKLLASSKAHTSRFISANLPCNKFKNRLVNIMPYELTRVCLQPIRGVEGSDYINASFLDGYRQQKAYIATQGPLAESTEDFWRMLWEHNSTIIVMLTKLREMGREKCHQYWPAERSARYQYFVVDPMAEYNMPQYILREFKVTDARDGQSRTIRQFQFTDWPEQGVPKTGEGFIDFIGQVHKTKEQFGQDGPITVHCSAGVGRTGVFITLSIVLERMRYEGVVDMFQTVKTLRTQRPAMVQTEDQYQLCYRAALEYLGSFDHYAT
T2 sequence (P29350 whole entry, the tested form may be a part): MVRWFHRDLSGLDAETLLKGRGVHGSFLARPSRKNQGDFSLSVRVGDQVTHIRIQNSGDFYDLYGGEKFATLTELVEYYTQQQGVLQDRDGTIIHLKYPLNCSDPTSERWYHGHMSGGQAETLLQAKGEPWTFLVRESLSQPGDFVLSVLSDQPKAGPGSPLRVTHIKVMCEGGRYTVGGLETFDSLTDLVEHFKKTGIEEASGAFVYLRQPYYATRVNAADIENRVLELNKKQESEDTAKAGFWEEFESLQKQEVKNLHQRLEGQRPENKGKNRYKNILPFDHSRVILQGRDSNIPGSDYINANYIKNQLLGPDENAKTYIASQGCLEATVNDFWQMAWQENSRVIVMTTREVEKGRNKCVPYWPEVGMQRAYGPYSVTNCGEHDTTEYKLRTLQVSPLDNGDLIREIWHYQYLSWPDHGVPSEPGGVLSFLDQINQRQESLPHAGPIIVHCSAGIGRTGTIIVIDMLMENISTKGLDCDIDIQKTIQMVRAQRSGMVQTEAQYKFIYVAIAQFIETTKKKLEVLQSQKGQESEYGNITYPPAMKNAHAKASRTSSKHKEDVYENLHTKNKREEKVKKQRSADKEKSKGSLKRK

In the case of `CCOc1cc(NS(C)(=O)=O)c(OCC)cc1CNC(=O)Nc1ccc(OCC)c(C(=O)Nc2ccc(C)cc2)c1`, the IC50 in [1] worked out at 870 nM; in assay [2], 2940 nM; in [3], 6950 nM; in [4], 209 nM. Moreover, the Ratio IC50 in the assay listed under Homo sapiens stood at 4.1. Further, the inhibition in [5] was < 50%.
Regarding `CCOc1cc(NS(C)(=O)=O)c(OCC)cc1CNC(=O)Nc1ccc(OCC)c(C(=O)Nc2cccc(OC)c2)c1`, in [4], the 50% inhibitory concentration (IC50) amounted to 981 nM.
As to `CCOc1cc(NS(C)(=O)=O)c(OCC)cc1CNC(=O)Nc1ccc(OCC)c(C(=O)Nc2ccccc2)c1`, in assay [6], the inhibition was < 50%.
Turning to `CCOc1cc(NS(C)(=O)=O)c(OCC)cc1CNC(=O)Nc1ccc(OCC)c(C(=O)OC)c1`, the figures for the Activity in the assay on L6 [7], in the assay with L6 [8] and with L6 [10] were 16.2%, 22.4% and 22.9%, respectively. The concentration for half-maximal inhibition (IC50) in [1] worked out at 670 nM; in assay [2], 1090 nM; in assay [3] it was 5360 nM; in [9], 910 nM; in assay [4] it was 18.6 nM. The Ratio IC50 in the assay listed under Homo sapiens was found to be 36.
Turning to `CCOc1cc(NS(C)(=O)=O)c(OCC)cc1CNC(=O)Nc1ccc(OCC)c(C(=O)Nc2ccc(OC)cc2)c1`, the inhibition in assay [6] was < 50%.
In the case of `CCCCOc1ccc(NC(=O)NCc2cc(OCC)c(NS(C)(=O)=O)cc2OCC)cc1C(=O)OC`, the half-maximal inhibitory concentration (IC50) in [4] was determined as 711 nM.
On the same count and under the same terms, the result for `CCNC(=O)c1cc(NC(=O)NCc2cc(OCC)c(NS(C)(=O)=O)cc2OCC)ccc1OCC` reads 169 nM.
Take `CCOc1cc(NS(C)(=O)=O)c(OCC)cc1CNC(=O)Nc1ccc(OCC)c(C(=O)Nc2ccc(OC)c(OC)c2)c1`: the values for the Activity with L6 [7], in the assay with L6 [8] and with L6 [10] were 6.6%, 18.7% and 25.8%, respectively. For the same molecule, the IC50 was found to be 390 nM in [1]; 850 nM in assay [2]; 7340 nM in [3]; 1590 nM in [9]; 66.2 nM in assay [4]. Moreover, the Ratio IC50 in the assay filed under Homo sapiens came to 5.9.
Turning to `CCCOc1ccc(NC(=O)NCc2cc(OCC)c(NS(C)(=O)=O)cc2OCC)cc1C(=O)OC`, the half-maximal inhibitory concentration (IC50) in assay [1] is 1180 nM; in assay [2] it was 3450 nM; in assay [9] it was 7760 nM; in [4], 68.2 nM. Moreover, in [11], the inhibition was < 50%. The Ratio IC50 in the assay listed under Homo sapiens turned out to be 17.3.
For the molecule `CCCNC(=O)c1cc(NC(=O)NCc2cc(OCC)c(NS(C)(=O)=O)cc2OCC)ccc1OCC`, the results for the IC50 in [1], in [2] and in [4] were 2020 nM, 8630 nM and 184 nM, respectively. For the same molecule, the inhibition in [11] and in assay [5] was < 50% in each case. Further, in the assay filed under Homo sapiens, the Ratio IC50 was determined as 10.9.
Consider `CCOc1cc(NS(C)(=O)=O)c(OCC)cc1CNC(=O)Nc1ccc(OCC)c(C(=O)NC)c1`, for which the figures for the half-maximal inhibitory concentration (IC50) in assay [1] and in assay [4] were 7620 nM and 166 nM, respectively. Besides, the inhibition in [12], in assay [11] and in assay [5] was < 50% each time. Moreover, the Ratio IC50 in the assay listed under Homo sapiens is 45.9.
